# Activity calls are given as the source filed them. The rule behind the calls is not given here.
# Assays:
# NCI-H322M = test: Cytotoxicity against human NCI-H322M cells after 2 days by sulforhodamine B assay; assay type: functional; conditions: 48 h
# Outline: (§1)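 NCI60 multi-dose screen, 59 human tumour lines available. Cells exposed to compound across a 5-log mol/L concentration range for 2 days, then fixed and stained with sulphorhodamine B, optical density read. Growth inhibition calculated against time-zero control and untreated cells. GI50 derived from the dose series, average of two replicates.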
# SF-295 = test: Cytotoxicity against human SF295 cells after 2 days by sulforhodamine B assay; assay type: functional; conditions: SF-295, 48 h; outline: as §1
# A549 = test: Cytotoxicity against human A549/ATCC cells after 2 days by sulforhodamine B assay; assay type: functional; conditions: A549, 48 h; outline: as §1
# NCI-H522 = test: Cytotoxicity against human NCI-H522 cells after 2 days by sulforhodamine B assay; assay type: functional; conditions: NCI-H522, 48 h; outline: as §1
# MCF7 = test: Cytotoxicity against human ER positive MCF7 cells assessed as cell viability at 1 uM after 72 hrs by MTT assay; assay type: functional, cell-based
# Outline: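 Lines kept in DMEM with 10% fetal bovine serum and 1% penicillin/streptomycin at 37 °C, 5% CO2. Compound applied at 1 µM for 72 h, then standard MTT reduction read-out. Viability given as mean percentage of formazan formed by treated cells relative to mock-treated cells (0.1% DMSO). Run in quadruplicate, standard error, Student's t-test.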
# SF-539 = test: Cytotoxicity against human SF539 cells after 2 days by sulforhodamine B assay; assay type: functional; conditions: SF-539, 48 h; outline: as §1
# MDA-MB-468 = test: Cytotoxicity against human MDA-MB-468 cells after 2 days by sulforhodamine B assay; assay type: functional; conditions: MDA-MB-468, 48 h; outline: as §1
# HCT-116 = test: Cytotoxicity against human HCT116 cells after 2 days by sulforhodamine B assay; assay type: functional; conditions: HCT-116, 48 h; outline: as §1
# SN12C = test: Cytotoxicity against human SN12C cells after 2 days by sulforhodamine B assay; assay type: functional; conditions: 48 h; outline: as §1
# U-251 = test: Cytotoxicity against human U251 cells after 2 days by sulforhodamine B assay; assay type: functional; conditions: U-251, 48 h
# Outline: (§2)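 NCI DTP NCI60 multi-dose screen (59 human tumour lines available). Cells exposed to compound over a 5-log mol/L concentration range for 2 days, then fixed and stained with sulphorhodamine B, with optical density read. Growth inhibition calculated relative to time-zero cells and untreated cells, giving GI50 (half-maximal growth inhibition concentration). Average of two replicates.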
# SF-268 = test: Cytotoxicity against human SF268 cells after 2 days by sulforhodamine B assay; assay type: functional; conditions: SF-268, 48 h; outline: as §1
# HT-29 = test: Cytotoxicity against human HT-29 cells after 2 days by sulforhodamine B assay; assay type: functional; conditions: HT-29, 48 h; outline: as §1
# T47D = test: Cytotoxicity against human T47D cells after 2 days by sulforhodamine B assay; assay type: functional; conditions: 48 h; outline: as §2
# M14 = test: Cytotoxicity against human M14 cells after 2 days by sulforhodamine B assay; assay type: functional; conditions: M14, 48 h; outline: as §1
# HOP-92 = test: Cytotoxicity against human HOP92 cells after 2 days by sulforhodamine B assay; assay type: functional; conditions: HOP-92, 48 h; outline: as §1
# OVCAR-4 = test: Cytotoxicity against human OVCAR4 cells after 2 days by sulforhodamine B assay; assay type: functional; conditions: OVCAR-4, 48 h; outline: as §1
# NCI-H460 = test: Cytotoxicity against human NCI-H460 cells after 2 days by sulforhodamine B assay; assay type: functional; conditions: NCI-H460, 48 h; outline: as §1
# MOLT-4 = test: Cytotoxicity against human MOLT4 cells after 2 days by sulforhodamine B assay; assay type: functional; conditions: MOLT-4, 48 h; outline: as §1
# SNB-19 = test: Cytotoxicity against human SNB19 cells after 2 days by sulforhodamine B assay; assay type: functional; conditions: SNB-19, 48 h; outline: as §2
# LOX IMVI = test: Cytotoxicity against human LOXIMVI cells after 2 days by sulforhodamine B assay; assay type: functional; conditions: 48 h; outline: as §1
# OVCAR-5 = test: Cytotoxicity against human OVCAR5 cells after 2 days by sulforhodamine B assay; assay type: functional; conditions: OVCAR-5, 48 h; outline: as §1
# NCI-H23 = test: Cytotoxicity against human NCI-H23 cells after 2 days by sulforhodamine B assay; assay type: functional; conditions: NCI-H23, 48 h; outline: as §1
# SK-OV-3 = test: Cytotoxicity against human SKOV3 cells after 2 days by sulforhodamine B assay; assay type: functional; conditions: SK-OV-3, 48 h; outline: as §1
# DU-145 = test: Cytotoxicity against human DU145 cells after 2 days by sulforhodamine B assay; assay type: functional; conditions: DU-145, 48 h; outline: as §1
# A498 = test: Cytotoxicity against human A498 cells after 2 days by sulforhodamine B assay; assay type: functional; conditions: A498, 48 h; outline: as §1
# CAKI-1 = test: Cytotoxicity against human CAKI-1 cells after 2 days by sulforhodamine B assay; assay type: functional; conditions: CAKI-1, 48 h; outline: as §1
# 786-0 = test: Cytotoxicity against human 786-0 cells after 2 days by sulforhodamine B assay; assay type: functional; conditions: 786-0, 48 h; outline: as §1
# TK-10 = test: Cytotoxicity against human TK10 cells after 2 days by sulforhodamine B assay; assay type: functional; conditions: TK-10, 48 h; outline: as §2
# [1] = Cytotoxicity against human NCI-ADR-RES cells after 2 days by sulforhodamine B assay; assay type: functional; conditions: 48 h; outline: as §1
# MDA-MB-435 = test: Cytotoxicity against human MDA-MB-435 cells after 2 days by sulforhodamine B assay; assay type: functional; conditions: MDA-MB-435, 48 h; outline: as §1
# [2] = read-out: LC50 (the source's name)
smiles,measurement,setting,value
COc1cc(-c2ccc[nH]2)[nH]c1/C=C1\N=C(C)C(C(=O)CCC(=O)Oc2ccc3c(c2)CC[C@@H]2[C@@H]3CC[C@]3(C)C(=O)CC[C@@H]23)=C1C,GI50,NCI-H322M,32.6 µM
same,LC50 (concentration killing 50% of cells),NCI-H322M,> 100 µM
same,TGI,NCI-H322M,> 100 µM
same,GI50,SF-295,21.4 µM
same,LC50,SF-295,> 100 µM
same,TGI,SF-295,85.4 µM
same,GI50,A549,2.68 µM
same,LC50 (concentration giving 50% net cell kill),A549,> 100 µM
same,TGI,A549,> 100 µM
same,GI50,NCI-H522,4.68 µM
same,LC50,NCI-H522,> 100 µM
same,TGI,NCI-H522,60.1 µM
same,Activity,MCF7,inactive
same,GI50,SF-539,15.5 µM
same,LC50,SF-539,> 100 µM
same,TGI,SF-539,> 100 µM
same,GI50,MDA-MB-468,17 µM
same,LC50,MDA-MB-468,> 100 µM
same,TGI,MDA-MB-468,> 100 µM
same,GI50,HCT-116,0.8 µM
same,LC50 (concentration killing 50% of cells vs time zero),HCT-116,> 100 µM
same,TGI,HCT-116,> 100 µM
same,GI50,SN12C,5.21 µM
same,TGI,SN12C,> 100 µM
same,CC50,SN12C; [2],> 100 µM
same,GI50,U-251,3.41 µM
same,LC50,U-251,> 100 µM
same,TGI,U-251,> 100 µM
same,GI50,SF-268,5.62 µM
same,LC50 (concentration killing 50% of cells),SF-268,> 100 µM
same,TGI,SF-268,> 100 µM
same,GI50,HT-29,0.87 µM
same,LC50,HT-29,> 100 µM
same,TGI,HT-29,> 100 µM
same,GI50,T47D,15.4 µM
same,LC50 (concentration killing 50% of cells),T47D,> 100 µM
same,TGI,T47D,> 100 µM
same,GI50,M14,12.4 µM
same,TGI,M14,33.4 µM
same,CC50,M14; [2],91.2 µM
same,GI50,HOP-92,2.23 µM
same,TGI,HOP-92,19.4 µM
same,CC50,HOP-92; [2],> 100 µM
same,GI50,OVCAR-4,20.9 µM
same,LC50 (concentration killing 50% of cells),OVCAR-4,> 100 µM
same,TGI,OVCAR-4,> 100 µM
same,GI50,NCI-H460,3.09 µM
same,LC50,NCI-H460,> 100 µM
same,TGI,NCI-H460,> 100 µM
same,GI50,MOLT-4,2.72 µM
same,TGI,MOLT-4,> 100 µM
same,CC50,MOLT-4; [2],> 100 µM
same,GI50,SNB-19,18.4 µM
same,TGI,SNB-19,> 100 µM
same,CC50,SNB-19; [2],> 100 µM
same,GI50,LOX IMVI,1.17 µM
same,LC50,LOX IMVI,21.2 µM
same,TGI,LOX IMVI,3.56 µM
same,GI50,OVCAR-5,9.64 µM
same,LC50,OVCAR-5,> 100 µM
same,TGI,OVCAR-5,> 100 µM
same,GI50,NCI-H23,9.8 µM
same,LC50 (concentration killing 50% of cells),NCI-H23,> 100 µM
same,TGI,NCI-H23,> 100 µM
same,GI50,SK-OV-3,> 100 µM
same,LC50 (concentration killing 50% of starting cells),SK-OV-3,> 100 µM
same,TGI,SK-OV-3,> 100 µM
same,GI50,DU-145,1.96 µM
same,LC50 (concentration killing 50% of starting cells),DU-145,> 100 µM
same,TGI,DU-145,> 100 µM
same,GI50,A498,8.49 µM
same,LC50,A498,> 100 µM
same,TGI,A498,59.1 µM
same,GI50,CAKI-1,9.05 µM
same,LC50 (concentration killing 50% of the cells present at time zero),CAKI-1,> 100 µM
same,TGI,CAKI-1,> 100 µM
same,GI50,786-0,5.99 µM
same,LC50 (concentration killing 50% of cells),786-0,> 100 µM
same,TGI,786-0,40 µM
same,GI50,TK-10,27.8 µM
same,LC50,TK-10,> 100 µM
same,TGI,TK-10,> 100 µM
same,GI50,[1],13.1 µM
same,TGI,[1],> 100 µM
same,CC50,[1]; [2],> 100 µM
same,GI50,MDA-MB-435,7.68 µM
same,TGI,MDA-MB-435,> 100 µM
same,CC50,MDA-MB-435; [2],> 100 µM
